Data as given in ChEMBL document CHEMBL4689842, “EUbOPEN Chemogenomics Library wave 1” (2021).

System: U2OS
Assay: Multiplex assay against U2OS
Format: toxicity, cell-based
Conditions: human
How it was run: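 Four dyes were applied at seeding to live cells: Hoechst33342, BioTracker Green Microtubule Cytoskeleton Dye, MitoTracker Red and Annexin V Alexa Fluor 680. Imaging after compound addition used a CQ1 microscope at 37°C and 5% CO2. CellPathfinder machine-learning gating then sorted cells into Hoechst high-intensity objects or normal cells, normal cells into healthy, pyknosed or fragmented nuclei, and pyknosed cells into mitotic or apoptotic, with tubulin, mitochondrial-mass and membrane-permeability phenotypes given as per cents of healthy-nucleus cells.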

[1] = 12 h, 1 µM, compound concentration 1 uM, replicate 1
[2] = 12 h, 1 µM, compound concentration 1 uM, replicate 2
[3] = 12 h, 10 µM, compound concentration 10 uM, replicate 1
[4] = 12 h, 10 µM, compound concentration 10 uM, replicate 2
[5] = 24 h, 1 µM, compound concentration 1 uM, replicate 1
[6] = 24 h, 1 µM, compound concentration 1 uM, replicate 2
[7] = 24 h, 10 µM, compound concentration 10 uM, replicate 1
[8] = 24 h, 10 µM, compound concentration 10 uM, replicate 2
[9] = 48 h, 1 µM, compound concentration 1 uM, replicate 1
[10] = 48 h, 1 µM, compound concentration 1 uM, replicate 2
[11] = 48 h, 10 µM, compound concentration 10 uM, replicate 1
[12] = 48 h, 10 µM, compound concentration 10 uM, replicate 2

SMILES: CCc1cccc(CC)c1NC(=O)c1nn(C)c2c1CCc1cnc(Nc3ccc(C(=O)NC4CCN(C)CC4)cc3OC(F)(F)F)nc1-2
- Population Apoptotic (%) [1]: 34%
- Population Fragmented Nuclei (%) [1]: 18%
- Population Healthy Nuclei (%) [1]: 60%
- Population Hoechst High Intensity Objects (%) [1]: 9%
- Population Membrane Permeable-Phenotype (%) [1]: 3%
- Population Mitochondria Different-Phenotype (%) [1]: 22%
- Population Mitotic Cells (%) [1]: 65%
- Population Normal (%) [1]: 90%
- Population Pyknosed Nuclei (%) [1]: 20%
- Population Tubulin-Different-Phenotype (%) [1]: 12%
- Total Cell Count [1]: 191
- Population Apoptotic (%) [2]: 40%
- Population Fragmented Nuclei (%) [2]: 1%
- Population Healthy Nuclei (%) [2]: 83%
- Population Hoechst High Intensity Objects (%) [2]: 13%
- Population Membrane Permeable-Phenotype (%) [2]: 5%
- Population Mitochondria Different-Phenotype (%) [2]: 14%
- Population Mitotic Cells (%) [2]: 60%
- Population Normal (%) [2]: 86%
- Population Pyknosed Nuclei (%) [2]: 15%
- Population Tubulin-Different-Phenotype (%) [2]: 18%
- Total Cell Count [2]: 51
- Population Apoptotic (%) [3]: 50%
- Population Fragmented Nuclei (%) [3]: 18%
- Population Healthy Nuclei (%) [3]: 54%
- Population Hoechst High Intensity Objects (%) [3]: 5%
- Population Membrane Permeable-Phenotype (%) [3]: 34%
- Population Mitochondria Different-Phenotype (%) [3]: 97%
- Population Mitotic Cells (%) [3]: 50%
- Population Normal (%) [3]: 94%
- Population Pyknosed Nuclei (%) [3]: 26%
- Population Tubulin-Different-Phenotype (%) [3]: 99%
- Total Cell Count [3]: 156
- Population Apoptotic (%) [4]: 46%
- Population Fragmented Nuclei (%) [4]: 12%
- Population Healthy Nuclei (%) [4]: 70%
- Population Membrane Permeable-Phenotype (%) [4]: 15%
- Population Mitochondria Different-Phenotype (%) [4]: 98%
- Population Mitotic Cells (%) [4]: 53%
- Population Pyknosed Nuclei (%) [4]: 17%
- Population Tubulin-Different-Phenotype (%) [4]: 86%
- Total Cell Count [4]: 75
- Population Apoptotic (%) [5]: 44%
- Population Fragmented Nuclei (%) [5]: 15%
- Population Healthy Nuclei (%) [5]: 64%
- Population Hoechst High Intensity Objects (%) [5]: 7%
- Population Membrane Permeable-Phenotype (%) [5]: 3%
- Population Mitochondria Different-Phenotype (%) [5]: 18%
- Population Mitotic Cells (%) [5]: 55%
- Population Normal (%) [5]: 92%
- Population Pyknosed Nuclei (%) [5]: 20%
- Population Tubulin-Different-Phenotype (%) [5]: 11%
- Total Cell Count [5]: 190
- Population Apoptotic (%) [6]: 37%
- Population Fragmented Nuclei (%) [6]: 7%
- Population Healthy Nuclei (%) [6]: 81%
- Population Hoechst High Intensity Objects (%) [6]: 10%
- Population Membrane Permeable-Phenotype (%) [6]: 5%
- Population Mitochondria Different-Phenotype (%) [6]: 12%
- Population Mitotic Cells (%) [6]: 62%
- Population Normal (%) [6]: 89%
- Population Pyknosed Nuclei (%) [6]: 11%
- Population Tubulin-Different-Phenotype (%) [6]: 19%
- Total Cell Count [6]: 53
- Population Apoptotic (%) [7]: 56%
- Population Fragmented Nuclei (%) [7]: 20%
- Population Healthy Nuclei (%) [7]: 48%
- Population Hoechst High Intensity Objects (%) [7]: 5%
- Population Membrane Permeable-Phenotype (%) [7]: 40%
- Population Mitochondria Different-Phenotype (%) [7]: 100%
- Population Mitotic Cells (%) [7]: 43%
- Population Normal (%) [7]: 94%
- Population Pyknosed Nuclei (%) [7]: 30%
- Population Tubulin-Different-Phenotype (%) [7]: 97%
- Total Cell Count [7]: 156
- Population Apoptotic (%) [8]: 50%
- Population Fragmented Nuclei (%) [8]: 15%
- Population Healthy Nuclei (%) [8]: 63%
- Population Hoechst High Intensity Objects (%) [8]: 2%
- Population Membrane Permeable-Phenotype (%) [8]: 26%
- Population Mitochondria Different-Phenotype (%) [8]: 91%
- Population Mitotic Cells (%) [8]: 50%
- Population Normal (%) [8]: 97%
- Population Pyknosed Nuclei (%) [8]: 20%
- Population Tubulin-Different-Phenotype (%) [8]: 73%
- Total Cell Count [8]: 77
- Population Apoptotic (%) [9]: 46%
- Population Fragmented Nuclei (%) [9]: 19%
- Population Healthy Nuclei (%) [9]: 54%
- Population Hoechst High Intensity Objects (%) [9]: 9%
- Population Membrane Permeable-Phenotype (%) [9]: 5%
- Population Mitochondria Different-Phenotype (%) [9]: 18%
- Population Mitotic Cells (%) [9]: 53%
- Population Normal (%) [9]: 90%
- Population Pyknosed Nuclei (%) [9]: 25%
- Population Tubulin-Different-Phenotype (%) [9]: 17%
- Total Cell Count [9]: 179
- Population Apoptotic (%) [10]: 9%
- Population Fragmented Nuclei (%) [10]: 16%
- Population Healthy Nuclei (%) [10]: 72%
- Population Hoechst High Intensity Objects (%) [10]: 4%
- Population Membrane Permeable-Phenotype (%) [10]: 7%
- Population Mitochondria Different-Phenotype (%) [10]: 19%
- Population Mitotic Cells (%) [10]: 90%
- Population Normal (%) [10]: 95%
- Population Pyknosed Nuclei (%) [10]: 11%
- Population Tubulin-Different-Phenotype (%) [10]: 23%
- Total Cell Count [10]: 49
- Population Apoptotic (%) [11]: 57%
- Population Fragmented Nuclei (%) [11]: 27%
- Population Healthy Nuclei (%) [11]: 34%
- Population Hoechst High Intensity Objects (%) [11]: 5%
- Population Membrane Permeable-Phenotype (%) [11]: 57%
- Population Mitochondria Different-Phenotype (%) [11]: 95%
- Population Mitotic Cells (%) [11]: 42%
- Population Normal (%) [11]: 94%
- Population Pyknosed Nuclei (%) [11]: 38%
- Population Tubulin-Different-Phenotype (%) [11]: 98%
- Total Cell Count [11]: 188
- Population Apoptotic (%) [12]: 44%
- Population Fragmented Nuclei (%) [12]: 11%
- Population Healthy Nuclei (%) [12]: 51%
- Population Membrane Permeable-Phenotype (%) [12]: 35%
- Population Mitochondria Different-Phenotype (%) [12]: 86%
- Population Mitotic Cells (%) [12]: 55%
- Population Pyknosed Nuclei (%) [12]: 37%
- Population Tubulin-Different-Phenotype (%) [12]: 64%
- Total Cell Count [12]: 97
